Source: ChEMBL document CHEMBL1152567, “Synthesis and analgesic profile of conformationally constrained N-acylhydrazone analogues: discovery of novel N-arylideneamino quinazolin-4(3H)-one compounds derived from natural safrole” (2009)
Active and inactive are the calls of the source.

Tested on: Mus musculus
Test: Antinociceptive activity in Albino mouse assessed as inhibition of acetic acid-induced abdominal constriction at 100 umol/kg, po treated 1 hr before acetic acid challenge relative to control
Assay type: functional
Settings: Abdomen
How it was run: (§1)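 Albino mice of both sexes (18–23 g), dosed orally as a suspension in 5% arabic gum in saline. Acetic acid given ip 1 h later. Constrictions counted for 20 min, starting 10 min after injection. Expressed as % inhibition versus vehicle controls. Dose–response over 0.3–100 µmol/kg. Mean ± SEM of n animals; one-way ANOVA, Dunnett, P<0.01.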

Question: Which inhibition in vivo at 100 µmol/kg does the source give for `Cc1nc2cc3c(cc2c(=O)n1/N=C/c1ccc(C(C)C)cc1)OCO3` here?
Answer: 32.9%

Question: For `Cc1nc2cc3c(cc2c(=O)n1/N=C/c1ccncc1)OCO3`, which inhibition in vivo at 100 µmol/kg is on record?
Answer: 38.5%

Question: For `Cc1nc2cc3c(cc2c(=O)n1/N=C/c1ccccc1)OCO3`, which inhibition in vivo at 100 µmol/kg is on record?
Answer: 17.6%

Question: Which inhibition in vivo at 100 µmol/kg does the source give for `Cc1nc2cc3c(cc2c(=O)n1/N=C/c1ccccn1)OCO3` here?
Answer: 18.5%

Question: For `C/C(=N\n1c(C)nc2cc3c(cc2c1=O)OCO3)c1cccs1`, which inhibition in vivo at 100 µmol/kg is on record?
Answer: 45.3%

Question: How did the inhibition in vivo at 100 µmol/kg turn out when `Cc1nc2cc3c(cc2c(=O)n1/N=C/c1ccc(N(C)C)cc1)OCO3` was run?
Answer: 43%

Question: With `Cc1nc2cc3c(cc2c(=O)n1/N=C/c1ccco1)OCO3` as the compound, how does the inhibition in vivo at 100 µmol/kg read?
Answer: 16.9%

Question: With `Cc1c(N(C)CS(=O)(=O)[O-])c(=O)n(-c2ccccc2)n1C.[Na+]` [DIPYRONE SODIUM] as the compound, how does the inhibition in vivo at 100 µmol/kg read?
Answer: 36%

Question: For `Cc1nc2cc3c(cc2c(=O)n1/N=C/c1ccsc1)OCO3`, which inhibition in vivo at 100 µmol/kg is on record?
Answer: 34.7%

Question: How did the inhibition in vivo at 100 µmol/kg turn out when `Cc1nc2cc3c(cc2c(=O)n1/N=C/c1cccnc1)OCO3` was run?
Answer: 35.2%

Question: For `Cc1nc2cc3c(cc2c(=O)n1/N=C/c1cccs1)OCO3`, which inhibition in vivo at 100 µmol/kg is on record?
Answer: 10.7%

Tested on: Mus musculus
Test: Antinociceptive activity in po treated Albino mouse assessed as inhibition of acetic acid-induced abdominal constriction treated 1 hr before acetic acid challenge
Assay type: functional
Settings: Abdomen
How it was run: as §1

Question: Which ED50 does the source give for `Cc1nc2cc3c(cc2c(=O)n1/N=C/c1ccc(N(C)C)cc1)OCO3` here?
Answer: 5.4 µmol/kg

Question: `Cc1c(N(C)CS(=O)(=O)[O-])c(=O)n(-c2ccccc2)n1C.[Na+]` [DIPYRONE SODIUM] was tested. Which ED50 did it give?
Answer: 144 µmol/kg

Same assay, conditions: Abdomen, read-out: ED50

Question: `C/C(=N\n1c(C)nc2cc3c(cc2c1=O)OCO3)c1cccs1` was tested. Which ED50 did it give?
Answer: 3.5 mg/kg

Tested on: Mus musculus
Test: Antinociceptive activity in Albino swiss mouse assessed as inhibition of formalin induced pain at 100 umol/kg, ip treated 1 hr before formalin challenge
Assay type: functional, organism-based
Settings: not given
How it was run: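 Albino Swiss mice of both sexes (18–25 g), fasted 8 h, dosed ip in 5% arabic gum. 60 min later, 20 µL of 2.5% formalin subplantar in one hind paw. Time spent licking or biting the paw scored at 0–5 min (neurogenic phase) and 15–30 min (inflammatory phase). Mean ± SEM, n=6–12; two-way ANOVA, Bonferroni.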

Question: How did the inhibition turn out when `C/C(=N\n1c(C)nc2cc3c(cc2c1=O)OCO3)c1cccs1` was run?
Answer: Active

Question: `Cc1nc2cc3c(cc2c(=O)n1/N=C/c1ccc(N(C)C)cc1)OCO3` was tested. Which inhibition did it give?
Answer: Active

Tested on: Mus musculus
Test: Analgesic activity in Swiss mouse assessed as response to thermal stimulation at 100 umol/kg, ip by Hot-plate test
Assay type: functional, organism-based
Settings: not given
How it was run: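 Swiss mice of both sexes, fasted 8 h, water ad libitum; dosed ip in 1% tween in saline. Placed on plate at 55 ± 0.1 °C; paw licking or withdrawal timed. Two control readings 30 min apart set baseline latency; cut-off three times control mean. Latency recorded every 30 min after dosing for 150 min. Mean ± SEM, n=7.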

Question: How did the Activity turn out when `C/C(=N\n1c(C)nc2cc3c(cc2c1=O)OCO3)c1cccs1` was run?
Answer: inactive

Question: How did the Activity turn out when `Cc1nc2cc3c(cc2c(=O)n1/N=C/c1ccc(N(C)C)cc1)OCO3` was run?
Answer: inactive

Tested on: Rattus norvegicus
Test: Analgesic activity in carrageenan-induced Wistar rat hyperalgesia model assessed as reduction in latency time at 100 umol/kg, ip treated 60 mins before carrageen challenge
Assay type: functional
Design: scale not given: the % may be the effect or the level left
Settings: not given
How it was run: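 Wistar rats, dosed ip in 1% tween 80 in saline. Carrageenan 1 mg/paw intraplantar in left paw, saline in right, 100 µL each. Left-paw withdrawal latency on 51 ± 0.1 °C plate at 0, 30, 60, 120, 180, 240 min; cut-off 20 s. Hyperalgesia taken as latency at time 0 minus later latency. Mean ± SEM, n=8–10; one-way ANOVA, Dunnett.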

Question: How did the Activity turn out when `C/C(=N\n1c(C)nc2cc3c(cc2c1=O)OCO3)c1cccs1` was run?
Answer: 50%

Question: How did the Activity turn out when `Cc1nc2cc3c(cc2c(=O)n1/N=C/c1ccc(N(C)C)cc1)OCO3` was run?
Answer: 50%

Tested on: Rattus norvegicus
Test: Antiinflammatory activity in Albino rat assessed as inhibition of carrageenan-induced paw edema at 10 umol/kg, ip
Assay type: functional
Settings: not given
How it was run: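 Albino rats of both sexes (150–200 g), dosed as a suspension in 1% tween 80 in saline. 1 h later, 1% carrageenan (0.1 mg/paw) into one hind paw subplantar, saline into the other. Paw volumes by plethysmometer at 3 h; edema is the difference between the paws. Expressed as % inhibition versus vehicle controls.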

Question: `C/C(=N\n1c(C)nc2cc3c(cc2c1=O)OCO3)c1cccs1` was tested. Which inhibition did it give?
Answer: inactive

Question: `Cc1nc2cc3c(cc2c(=O)n1/N=C/c1ccc(N(C)C)cc1)OCO3` was tested. Which inhibition did it give?
Answer: inactive

Species: Oryctolagus cuniculus
Test: Inhibition of arachidonic acid-induced rabbit platelet aggregation by turbidimetric method
Assay type: functional
Settings: not given
How it was run: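 Rabbits (2.5–3.0 kg) bled from the central ear artery into 3.8% trisodium citrate (9:1). PRP was spun at 1800 rpm and PPP at 3600 rpm, 10 min each at room temperature. PRP was stirred at 900 rpm at 37 °C, with compound or 0.5% DMSO vehicle added 5 min before arachidonic acid (200 µM in methods; 100 µM elsewhere). Read-out was percent of AA aggregation.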

Question: How did the inhibition turn out when `Cc1nc2cc3c(cc2c(=O)n1/N=C/c1ccc(C(C)C)cc1)OCO3` was run?
Answer: inactive

Question: Which inhibition does the source give for `Cc1nc2cc3c(cc2c(=O)n1/N=C/c1ccncc1)OCO3` here?
Answer: inactive

Question: `Cc1nc2cc3c(cc2c(=O)n1/N=C/c1ccccc1)OCO3` was tested. Which inhibition did it give?
Answer: inactive

Question: How did the inhibition turn out when `Cc1nc2cc3c(cc2c(=O)n1/N=C/c1ccccn1)OCO3` was run?
Answer: inactive

Question: For `C/C(=N\n1c(C)nc2cc3c(cc2c1=O)OCO3)c1cccs1`, which inhibition is on record?
Answer: inactive

Question: Which inhibition does the source give for `Cc1nc2cc3c(cc2c(=O)n1/N=C/c1ccc(N(C)C)cc1)OCO3` here?
Answer: inactive

Question: How did the inhibition turn out when `Cc1nc2cc3c(cc2c(=O)n1/N=C/c1ccco1)OCO3` was run?
Answer: inactive

Question: With `Cc1nc2cc3c(cc2c(=O)n1/N=C/c1ccsc1)OCO3` as the compound, how does the inhibition read?
Answer: inactive

Question: For `Cc1nc2cc3c(cc2c(=O)n1/N=C/c1cccnc1)OCO3`, which inhibition is on record?
Answer: inactive

Question: Which inhibition does the source give for `Cc1nc2cc3c(cc2c(=O)n1/N=C/c1cccs1)OCO3` here?
Answer: inactive

Tested on: Rattus norvegicus
Test: Antiinflammatory activity in Albino rat assessed as inhibition of carrageenan-induced paw edema at 100 umol/kg, ip
Design: scale not given: the % may be the effect or the level left
Settings: not given

Question: For `COc1ccc2c(c1)c(CC(=O)O)c(C)n2C(=O)c1ccc(Cl)cc1` [INDOMETHACIN], which Activity is on record?
Answer: 61%
